{
  "source": "paper PMC9701462",
  "about": "(Hepatology Communications, 2022)",
  "type_in_all_cases": "in vivo, human",
  "key": {"[1]": {"tested_on": "subjects with presumed F2/F3 NASH", "test": "Serum liver enzymes ALT and AST, Phase 2a exploratory efficacy", "conditions": "for ALT, Mean: serum", "summary_of_the_method": "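Serum ALT and AST are exploratory efficacy endpoints, taken as absolute and percent change from baseline. Sampling was at Day 1 before dosing, during 28 days of once-daily fasted oral dosing, and after a 14-day off-drug observation period. Analysis used repeated-measures ANOVA/ANCOVA with Bonferroni correction, or Friedman/Savage nonparametric ANOVA when data were non-normal or sparse.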"}, "[2]": {"test": "Whole-blood pharmacokinetics", "conditions": "subjects with F2/F3 NASH, derived from CL/F and Vc/F estimates", "summary_of_the_method": "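Whole-blood samples were taken on Day 1 and Day 28 of once-daily oral dosing and assayed for parent drug and primary metabolites. Population PK used nonlinear mixed-effects modeling with first-order conditional estimation with interaction. Model choice used −2LL, AIC/BIC, %RSE and residual/VPC diagnostics; predictions ran to 816 h. CIs came from jackknife bootstrap (500 runs). Half-life was derived from CL/F and Vc/F estimates.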"}, "[3]": {"tested_on": "subjects with presumed F2/F3 NASH", "test": "Phase 2a safety and tolerability", "conditions": "28 days", "summary_of_the_method": "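Single-blind (subjects only), 2:1 randomized, placebo-controlled, at 10 US sites. Dosing was oral, once daily in the morning, fasted, for 28 days, as 75-mg soft-gelatin capsules. AEs, SAEs, labs (chemistry, hematology, coagulation, urinalysis), ECG, vitals and physical exams were recorded at screening, at Day 1 pre-dose baseline, then weekly for 4 weeks. Results are given as counts and percentages of the safety set per group.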"}, "[4]": {"tested_on": "subjects with presumed F2/F3 NASH", "test": "Collagen biomarkers", "conditions": "for Pro-C3, Mean: plasma", "summary_of_the_method": "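Adults with presumed F2/F3 NASH were randomized 2:1 to oral active or matching placebo, given as 75-mg soft-gelatin capsules once daily in the morning, fasted, for 28 days. Collagen turnover markers were sampled at baseline (Day 1, pre-dose), after 28 days of dosing, and at end of study after a 14-day observation period. Values are summarized as mean, SD, median and range.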"}, "[5]": {"conditions": "75 mg QD oral x 28 days, Day 1 (baseline, before dosing), N = 15"}, "[6]": {"conditions": "75 mg QD oral x 28 days, Day 14, N = 15"}, "[7]": {"conditions": "75 mg QD oral x 28 days, Day 28, N = 15"}, "[8]": {"conditions": "75 mg QD oral x 28 days, Day 42 (after 14-day observation period), N = 15"}, "[9]": {"conditions": "225 mg QD oral x 28 days, Day 1 (baseline, before dosing), N = 16"}, "[10]": {"conditions": "225 mg QD oral x 28 days, Day 14, N = 16"}, "[11]": {"conditions": "225 mg QD oral x 28 days, Day 28, N = 16"}, "[12]": {"conditions": "225 mg QD oral x 28 days, Day 42 (after 14-day observation period), N = 16"}, "[13]": {"conditions": "75 mg QD oral x 28 days, Day 1 (baseline, before dosing), N = 14"}, "[14]": {"conditions": "75 mg QD oral x 28 days, Day 14, N = 14"}, "[15]": {"conditions": "75 mg QD oral x 28 days, Day 28, N = 14"}, "[16]": {"conditions": "75 mg QD oral x 28 days, Day 42 (after 14-day observation period), N = 14"}, "[17]": {"conditions": "225 mg QD oral x 28 days, Day 1 (baseline, before dosing), N = 15"}, "[18]": {"conditions": "225 mg QD oral x 28 days, Day 14, N = 15"}, "[19]": {"conditions": "225 mg QD oral x 28 days, Day 28, N = 15"}},
  "data": [
    {"substance": "Rencofilstat [RCF]", "values": [
      {"measurement": "AST, Mean", "setting": "[1]; [5]", "result": 49.47, "unit": "IU/L"},
      {"measurement": "ALT, Mean", "setting": "[1]; [5]", "result": 60.53, "unit": "IU/L"},
      {"measurement": "AST, Mean", "setting": "[1]; [6]", "result": 39.42, "unit": "IU/L"},
      {"measurement": "ALT, Mean", "setting": "[1]; [6]", "result": 47.00, "unit": "IU/L"},
      {"measurement": "AST, Mean", "setting": "[1]; [7]", "result": 35.08, "unit": "IU/L"},
      {"measurement": "ALT, Mean", "setting": "[1]; [7]", "result": 42.50, "unit": "IU/L"},
      {"measurement": "AST, Mean", "setting": "[1]; [8]", "result": 41.45, "unit": "IU/L"},
      {"measurement": "ALT, Mean", "setting": "[1]; [8]", "result": 50.00, "unit": "IU/L"},
      {"measurement": "AST, Mean", "setting": "[1]; [9]", "result": 31.94, "unit": "IU/L"},
      {"measurement": "ALT, Mean", "setting": "[1]; [9]", "result": 36.06, "unit": "IU/L"},
      {"measurement": "AST, Mean", "setting": "[1]; [10]", "result": 32.82, "unit": "IU/L"},
      {"measurement": "ALT, Mean", "setting": "[1]; [10]", "result": 31.59, "unit": "IU/L"},
      {"measurement": "AST, Mean", "setting": "[1]; [11]", "result": 32.38, "unit": "IU/L"},
      {"measurement": "ALT, Mean", "setting": "[1]; [11]", "result": 30.56, "unit": "IU/L"},
      {"measurement": "AST, Mean", "setting": "[1]; [12]", "result": 31.38, "unit": "IU/L"},
      {"measurement": "effective half-life of elimination (T1/2)", "setting": "[2]", "result": "33.7 ± 11.1", "unit": "h"},
      {"measurement": "Subjects with any TEAE", "setting": "[3]; 75 mg QD oral, N = 15", "result": "5 (33.3%) n (%)"},
      {"measurement": "TEAE: Back pain", "setting": "[3]; 75 mg QD oral, N = 15", "result": "0 (0%) n (%)"},
      {"measurement": "TEAE: Constipation", "setting": "[3]; 75 mg QD oral, N = 15", "result": "1 (6.7%) n (%)"},
      {"measurement": "TEAE: Diarrhea", "setting": "[3]; 75 mg QD oral, N = 15", "result": "0 (0%) n (%)"},
      {"measurement": "TEAE: Dizziness", "setting": "[3]; 75 mg QD oral, N = 15", "result": "0 (0%) n (%)"},
      {"measurement": "TEAE: Gastrointestinal disorders", "setting": "[3]; 75 mg QD oral, N = 15", "result": "1 (6.7%) n (%)"},
      {"measurement": "TEAE: Headache", "setting": "[3]; 75 mg QD oral, N = 15", "result": "0 (0%) n (%)"},
      {"measurement": "TEAE: Musculoskeletal disorders", "setting": "[3]; 75 mg QD oral, N = 15", "result": "2 (13.3%) n (%)"},
      {"measurement": "TEAE: Nervous system disorders", "setting": "[3]; 75 mg QD oral, N = 15", "result": "1 (6.7%) n (%)"},
      {"measurement": "deaths or treatment-emergent SAEs (TESAEs)", "setting": "[3]; 75 mg and 225 mg QD oral", "result": "No deaths or TESAEs"},
      {"measurement": "safety signals", "setting": "[3]; 75 mg and 225 mg QD oral", "result": "No safety signals were identified"},
      {"measurement": "Subjects with any TEAE", "setting": "[3]; 225 mg QD oral, N = 17", "result": "10 (58.8%) n (%)"},
      {"measurement": "TEAE: Back pain", "setting": "[3]; 225 mg QD oral, N = 17", "result": "1 (5.9%) n (%)"},
      {"measurement": "TEAE: Constipation", "setting": "[3]; 225 mg QD oral, N = 17", "result": "2 (11.8%) n (%)"},
      {"measurement": "TEAE: Diarrhea", "setting": "[3]; 225 mg QD oral, N = 17", "result": "2 (11.8%) n (%)"},
      {"measurement": "TEAE: Dizziness", "setting": "[3]; 225 mg QD oral, N = 17", "result": "1 (5.9%) n (%)"},
      {"measurement": "TEAE: Gastrointestinal disorders", "setting": "[3]; 225 mg QD oral, N = 17", "result": "5 (29.4%) n (%)"},
      {"measurement": "TEAE: Headache", "setting": "[3]; 225 mg QD oral, N = 17", "result": "1 (5.9%) n (%)"},
      {"measurement": "TEAE: Musculoskeletal disorders", "setting": "[3]; 225 mg QD oral, N = 17", "result": "2 (11.8%) n (%)"},
      {"measurement": "TEAE: Nervous system disorders", "setting": "[3]; 225 mg QD oral, N = 17", "result": "2 (11.8%) n (%)"},
      {"measurement": "C1M, Mean", "setting": "[4]; [13]", "result": 90185.71, "unit": "pg/mL"},
      {"measurement": "C6M, Mean", "setting": "[4]; [13]", "result": 25142.86, "unit": "pg/mL"},
      {"measurement": "PRO-C8, Mean", "setting": "[4]; [5]", "result": 4985.33, "unit": "pg/mL"},
      {"measurement": "Pro-C3, Mean", "setting": "[4]; [13]", "result": 23792.86, "unit": "pg/mL"},
      {"measurement": "C1M, Mean", "setting": "[4]; [14]", "result": 80125.00, "unit": "pg/mL"},
      {"measurement": "C6M, Mean", "setting": "[4]; [14]", "result": 25825.00, "unit": "pg/mL"},
      {"measurement": "PRO-C8, Mean", "setting": "[4]; [6]", "result": 4693.33, "unit": "pg/mL"},
      {"measurement": "Pro-C3, Mean", "setting": "[4]; [14]", "result": 22916.67, "unit": "pg/mL"},
      {"measurement": "C1M, Mean", "setting": "[4]; [15]", "result": 70490.91, "unit": "pg/mL"},
      {"measurement": "C6M, Mean", "setting": "[4]; [15]", "result": 23354.55, "unit": "pg/mL"},
      {"measurement": "PRO-C8, Mean", "setting": "[4]; [7]", "result": 4683.33, "unit": "pg/mL"},
      {"measurement": "Pro-C3, Mean", "setting": "[4]; [15]", "result": 22933.33, "unit": "pg/mL"},
      {"measurement": "C1M, Mean", "setting": "[4]; [16]", "result": 65309.09, "unit": "pg/mL"},
      {"measurement": "C6M, Mean", "setting": "[4]; [16]", "result": 23783.33, "unit": "pg/mL"},
      {"measurement": "PRO-C8, Mean", "setting": "[4]; [8]", "result": 4923.33, "unit": "pg/mL"},
      {"measurement": "PRO-C8, Mean", "setting": "[4]; [17]", "result": 4693.33, "unit": "pg/mL"},
      {"measurement": "C1M, Mean", "setting": "[4]; [9]", "result": 70262.50, "unit": "pg/mL"},
      {"measurement": "C6M, Mean", "setting": "[4]; [9]", "result": 31406.25, "unit": "pg/mL"},
      {"measurement": "Pro-C3, Mean", "setting": "[4]; [17]", "result": 24413.33, "unit": "pg/mL"},
      {"measurement": "PRO-C8, Mean", "setting": "[4]; [18]", "result": 4138.13, "unit": "pg/mL"},
      {"measurement": "C1M, Mean", "setting": "[4]; [10]", "result": 55843.75, "unit": "pg/mL"},
      {"measurement": "C6M, Mean", "setting": "[4]; [10]", "result": 29168.75, "unit": "pg/mL"},
      {"measurement": "Pro-C3, Mean", "setting": "[4]; [18]", "result": 22418.75, "unit": "pg/mL"},
      {"measurement": "PRO-C8, Mean", "setting": "[4]; [19]", "result": 4416.88, "unit": "pg/mL"},
      {"measurement": "C1M, Mean", "setting": "[4]; [11]", "result": 62100.00, "unit": "pg/mL"},
      {"measurement": "C6M, Mean", "setting": "[4]; [11]", "result": 31362.5, "unit": "pg/mL"},
      {"measurement": "Pro-C3, Mean", "setting": "[4]; [19]", "result": 24043.75, "unit": "pg/mL"},
      {"measurement": "PRO-C8, Mean", "setting": "[4]; 225 mg QD oral x 28 days, Day 42 (after 14-day observation period), N = 15", "result": 4712.94, "unit": "pg/mL"},
      {"measurement": "C1M, Mean", "setting": "[4]; [12]", "result": 69850.00, "unit": "pg/mL"},
      {"measurement": "C6M, Mean", "setting": "[4]; [12]", "result": 33168.75, "unit": "pg/mL"}
    ]}
  ]
}
